Measured values gathered from unrelated publications.
Target: Mu-type opioid receptor (OPRM1, Homo sapiens, UniProt P35372)

The activation of `CN1CCN(c2cc(-c3ccncc3)c(-c3ccc4ccccc4c3)nn2)CC1` is reported as 0.3% (calcium signal, agonist; OPRM1; 12.5 µM).
The inhibition of `C[C@H](C(=O)N[C@H]1COc2ccccc2[C@@H]1S(C)(=O)=O)c1ccc(F)cc1` is reported as -8% (ligand displacement; 10 µM).
The inhibition of `CC(C)N1CCC[C@H]1CNC(=O)c1cn(C2CCCC2)c(=O)c2c1c1ccccc1n2C` is reported as 5% (ligand displacement, radioligand; 10 µM).
The inhibition of `COCc1c(-c2cc3cc(C)cc(OC)c3s2)c2c(N)ncnn2c1CN1CCNC(=O)C1` is reported as 31% (ligand displacement, radioligand; 10 µM).
The Emax of `COc1ccsc1CNCC[C@@]1(c2ccccn2)CCOC2(CCCC2)C1` is reported as less than 5% (β-arrestin recruitment, agonist; HEK-293T).
`CCCCC/C=C\C/C=C\C/C=C\C/C=C\CCCC(=O)O` has an inhibition of 80% (ligand displacement, radioligand; 10 µM, cell membranes).
`Nc1ncc(-c2nc(N3CCOCC3)nc(N3CCOCC3)n2)c(C(F)F)n1` has a remaining signal of 104% (cell-free assay, radioligand; 10 µM).
`CN(C)C(=O)Cn1cc(-c2nc(C3(c4ccc(-c5cnc(N)nc5)cc4)CC3)no2)cn1` has an inhibition of 12.6% (cell-free assay; 10 µM).
For `CC1(C)SSC(C)(C)[C@@H](NC(=O)[C@@H](N)Cc2ccc(O)cc2)C(=O)NCC(=O)N[C@@H](Cc2ccccc2)C(=O)N2CCN(CC2)C(=O)[C@H](Cc2ccccc2)NC(=O)CNC(=O)[C@@H]1NC(=O)[C@@H](N)Cc1ccc(O)cc1`, the Emax was 86% (cAMP, agonist, luciferase; HEK293).
With `COc1ccsc1CNCC[C@@]1(c2ccccn2)CCOC2(CCCC2)C1` the Emax was less than 50% (β-arrestin recruitment, agonist).
`Clc1ccc2c(C3CCN(CCc4c[nH]c5ccccc45)CC3)c[nH]c2c1` gave an inhibition of 93% (ligand displacement, radioligand; 10 µM).
The inhibition of `c1ccc(C(NCCNC(c2ccccc2)c2ccccc2)c2ccccc2)cc1` is reported as 21% (ligand displacement; 10 µM).
`CC1=C(C#N)C(c2ccc3[nH]nc(C)c3c2)C(C#N)=C(C)N1` gave an inhibition of 2.64% (ligand displacement; 10 µM).
With `CC[C@@H]1CN2CC[C@@]3(O)C(=Nc4cccc(OC)c43)[C@@H]2C[C@@H]1/C(=C\OC)C(=O)OC` the Emax was less than 50% (β-arrestin recruitment, agonist).
`COc1ccc2c(c1)O[C@H](c1ccc(OC)c(OC)c1)C[C@@H]2NC(=O)C1(c2ccc3c(c2)OC(F)(F)O3)CC1` has an inhibition of 6.01% (cell-free assay; 10 µM).
With `CCN(CC)CCCC[C@H](NC(=O)[C@H](CC(C)C)NC(=O)[C@H](C)NC(=O)[C@H](Cc1ccccc1)NC(=O)c1ccc(C(C)(C)C)cc1)C(=O)N[C@@H](CO)C(=O)OC` the remaining binding was 48.6% (ligand displacement, radioligand; 10 µM).
